Compound activity from PubChem BioAssay.
Sampled rows, rich in hits. Any-hit rate of the full collection: about 0.85%.
TRPN1 ag = zebrafish TRPN1 channel agonists, primary screen, cell-based, HEK293, calcium fluorescence; HEK293 zebrafish TRPN1-YFP, Fluo-8 calcium fluorescence; 100% = response to 87 µM carbachol; activation, % at 3 µM; transient receptor potential cation channel N1 (TRPN1/NompC), Danio rerio; hit rate 0.18% among 220,000; AID 1424, 2008;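 active = activation above its plate's cutoff, the mean activation of test wells on that plate plus 3 SD, cut at about 19% in these data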;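 also: 0% = DMSO alone and 100% = 87 µM carbachol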
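Material: zebrafish TRPN1-YFP in HEK293 cells. Doses: one dose of 3 µM, 0.3% DMSO. Incubation: dye 1 h 37 °C plus 30 min RT. Measured by: intracellular calcium fluorescence with Fluo-8.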
CRFBP-R2 agonist = agonists of CRF-BP/CRF-R2 complex, primary screen, cell-based, HEK293, calcium dye fluorescence, uHTS; CRF-binding protein / CRF receptor 2 complex (human); calcium dye fluorescence (FLIPR); percent of saturating CRF peptide response; activation, % at 13.2 µM; hit rate 0.46% among 350,000;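 active = activation of at least 50%, plus an integration ratio under a set limit after plate pattern correction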;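 also: plate controls were neutral control wells without compound for no effect and CRF at EC100 for full effect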
V1aR counter = agonists of human V1a receptor, primary screen, counter-screen for OXTR agonist project, fluorescence, CHO-V1R cells | hit rate 0.25% among 320,000 | Fluo-8 calcium fluorescence, agonist mode; 0% DMSO, 100% 3 nM vasopressin | activation, % at 3 µM;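 active = activation above the mean activation of all tested compounds plus 3 SD, per screening run, cut at about 20% in these data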;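 also: signal is peak over basal fluorescence ratio across a 100 second FLIPR read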
TRPML3 ag = human TRPML3 channel agonists, primary screen, cell-based, HEK293 TRPML3-YFP, Fluo-8 calcium fluorescence, 3 µM. Mucolipin-3 (Homo sapiens), Q8TDD5. 100% = the carbachol control signal. activation, % at 3 µM. hit rate 0.29% among 220,000;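 active = activation above its plate's cutoff, the mean activation of the plate's test wells plus 3 SD, cut at about 12% in these data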;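 also: 0% = DMSO only wells and 100% = carbachol wells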
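system = HEK293 cells stably carrying human TRPML3-YFP | doses = one concentration, 3 µM nominal, 0.3% DMSO | timing = dye loading 1 h 37 °C then 30 min ambient, 125 s read | detection = Fluo-8 calcium dye fluorescence, ex 470-495, em 515-575 nm | benchmarks = high control carbachol 87 µM, low control DMSO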
OXTR agonist = human OXTR agonists, primary screen, fluorescence, CHO-OTR cells, Fluo-8 calcium; Oxytocin receptor (Homo sapiens), P30559; Fluo-8 calcium fluorescence; normalized: DMSO 0%, oxytocin 100%; activation, % at 3 µM; hit rate 0.32% among 320,000;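 active = activation above the mean of all tested compounds plus 3 SD, cutoff set per screening run, cut at about 20% in these data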;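 also: peak over basal fluorescence ratio from a 100 s FLIPR kinetic read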
Target sequence (P30559 whole entry, looked up): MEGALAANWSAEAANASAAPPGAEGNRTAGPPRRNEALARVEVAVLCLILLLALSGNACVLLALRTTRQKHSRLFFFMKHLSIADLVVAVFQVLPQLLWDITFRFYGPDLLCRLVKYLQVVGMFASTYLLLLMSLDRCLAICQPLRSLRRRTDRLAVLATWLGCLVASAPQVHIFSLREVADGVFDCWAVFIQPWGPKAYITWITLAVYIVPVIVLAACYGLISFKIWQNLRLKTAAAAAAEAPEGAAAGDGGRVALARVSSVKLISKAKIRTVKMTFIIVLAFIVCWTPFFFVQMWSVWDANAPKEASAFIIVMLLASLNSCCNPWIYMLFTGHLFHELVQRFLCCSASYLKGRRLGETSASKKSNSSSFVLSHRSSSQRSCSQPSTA
OXTR potentiator = human OXTR potentiators, primary screen, fluorescence, CHO-OTR cells, Fluo-8 calcium; Oxytocin receptor (Homo sapiens), P30559; Fluo-8 calcium fluorescence, potentiator mode; 0% = oxytocin EC15, 100% = EC100; activation, % at 3 µM; hit rate 0.061% among 320,000;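 active = activation above that plate's cutoff, the mean activation of tested compounds plus 3 SD, cut at about 6.6% in these data, passing the limit was not always enough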;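 also: 100% uses oxytocin at 75 nM as the full agonist control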
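assay system = CHO-OTR cells, human receptor | schedule = compound 6 min at room temperature before oxytocin, 100 s read | detection = Fluo-8 intracellular calcium fluorescence, ex 470-495, em 515-575 nm | evaluation = normalized max/min fluorescence ratio, % activation | control set = EC15 oxytocin alone as 0%, 75 nM oxytocin (EC100) as 100%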
Numbers without * were called inactive; · = no result shown.

SMILES	TRPN1 ag	CRFBP-R2 agonist	V1aR counter	TRPML3 ag	OXTR agonist	OXTR potentiator
Cc1ccc(-c2noc(CCC(=O)NCCCN3CCN(c4cccc(Cl)c4)CC3)n2)cc1	2	3	21*	2	31*	-21
CCc1cccc2cc3c(N)c(C(=O)Nc4ccc(S(=O)(=O)N5CCCC5)cc4)sc3nc12	2	63*	9	2	9	-7
Cc1nnc(N2CCC(C(=O)N3CCCCCC3)CC2)c2nn(-c3ccc(Cl)cc3)c(C)c12	·	0	1	·	-2	-2
CC(=O)NN1C(=O)/C(=C\c2ccc(O)cc2)SC1=S	4	48	5	3	8	-3
CCCN(CCC)S(=O)(=O)c1ccc(C(=O)Nc2nnc(-c3cc(OC)cc(OC)c3)o2)cc1	0	1	1	0	0	0
CC(=O)c1ccc(NC(=S)NC(=O)Cc2ccc(Cl)cc2)cc1	·	75*	6	·	6	-4
CCCCCCc1cc2cc(-c3nnc(-c4ccccc4OC)o3)c(=O)oc2cc1O	3	230*	13	3	13	-5
COCCNC(=O)[C@@H]1CCCN1C(=O)C1CCN(S(=O)(=O)c2ccc(C)cc2)CC1	·	6	-1	·	-1	-11
CCN1C(=O)[C@H]2[C@H]3CN=C(SCC(=O)c4ccccc4)N3[C@@](C)(C(=O)OC)[C@H]2C1=O	·	0	·	·	·	·
CCOC(=O)c1cc(OC(=O)Cc2ccc(OC)c(S(=O)(=O)N3CCOCC3)c2)cc(C(=O)OCC)c1	·	2	·	·	·	·
CC(OC(=O)/C(C#N)=C/c1ccc(N(C)C)cc1)C(=O)N(C)c1ccccc1 (configuration not stated)	·	·	16	·	11	-21
O=c1oc2ccccc2cc1-c1csc(Cc2nc(-c3ccc(Cl)cc3)cs2)n1	1	9	-1	0	-2	-5
CC(C)Cc1ccc(C(C)C(=O)Nc2nccs2)cc1 (configuration not stated)	12	30	29*	11	32*	-14
CCN(CC)c1ccc2cc(S(=O)(=O)c3ccc(C)cc3)c(=O)oc2c1	1	147*	1	0	-1	-7
CCSC1=NSC2=NC(=O)/C(=C\c3coc4ccccc4c3=O)C(=N)N12	25*	185*	47*	15*	62*	-11
CC(NC(=O)c1ccccc1)C(=O)N/N=C/c1ccco1 (configuration not stated)	·	1	0	·	0	0
C[C@@H](NS(=O)(=O)c1cc(Cl)ccc1F)[C@H](O)c1ccccc1	·	-2	·	·	·	·
O=C(/C=C/c1cccs1)Nc1ccc([N+](=O)[O-])cc1	9	1	3	1	1	-13
c1ccc(CNc2ncnc3c2cnn3Cc2ccccc2)cc1	6	35	21*	2	25*	-13
Fc1ccc(C2CCNCC2COc2ccc3c(c2)OCO3)cc1 (configuration not stated)	·	0	3	·	12	-8
Cc1cc(SCC(=O)N2c3ccccc3NC(=O)CC2C)nc2ccccc12 (configuration not stated)	·	0	·	·	·	·
CCOC(=O)C1CCCN(C(=O)c2ccc3nc(-c4cccc(OC)c4)oc3c2)C1 (configuration not stated)	·	-1	2	·	0	-7
CN(C)/C=N/c1nccc(-c2cccs2)n1	1	54*	-1	1	1	-11
CCCCCn1c(=NC(=O)c2cccnc2)c(C#N)cc2c(=O)n3cccc(C)c3nc21	·	63*	-1	·	0	-3
O=C(CCN1CCCC1)c1cccs1	1	0	0	0	1	-2
SMILES	TRPN1 ag	CRFBP-R2 agonist	V1aR counter	TRPML3 ag	OXTR agonist	OXTR potentiator
O=C1C(Cl)=C(NC2CCCCC2)C(=O)N1Cc1ccccc1	-1	0	0	1	-3	-16
Cc1ccc2c(c1)N(CC(=O)Nc1ccccc1F)C(=O)C(C)O2 (configuration not stated)	·	0	·	·	·	·
CCCc1c(C(=O)N/N=C(\C)c2ccccn2)nnn1-c1nonc1N	·	-1	·	·	·	·
O=C(Nc1nnc(-c2ccc(F)cc2)o1)c1cc(Cl)sc1Cl	0	91*	1	1	0	5
Cc1cc(C)nc(NN2C(=O)/C(=C/c3ccccc3)SC2=S)n1	0	-1	0	0	-1	2
O=[N+]([O-])c1cc2c(c([N+](=O)[O-])c1)Nc1ccccc1O2	·	29	·	·	·	·
Oc1c(C=C2N=c3ccccc3=N2)sc(=S)n1-c1ccccc1	1	0	1	0	3	0
O=c1ccc2[n+]([O-])c3ccc(O)cc3oc-2c1	48*	8	·	27*	·	·
O=S(=O)(Nc1ccccc1-c1ccccc1)c1ccccc1	·	-2	·	·	·	·
Cc1ccccc1C(=O)NNC(=S)NC(=O)c1ccccc1	9	160*	40*	8	53*	-9
CCOCCCNc1nc2c(C)cccn2c(=O)c1/C=C1\SC(=S)N(CC(C)C)C1=O	0	170*	1	1	1	-14
CCN(CC)c1ccc(/C=C2\SC(=O)N(C(C)C)C2=O)o1	40*	44	0	9	0	10
CCCC(C)C(=O)Nc1ncc(S(=O)(=O)c2ccc([N+](=O)[O-])cc2)s1 (configuration not stated)	·	43	46*	·	22*	-12
CCN1C(=O)c2cccc3c(S(=O)(=O)Nc4ccccc4OC)ccc1c23	46*	129*	11	123*	11	-19
CCN(CC)c1ccc(/C=C/c2cccc[n+]2C)c(OC)c1	·	55*	11	·	15	-6
Cc1ccc(S(=O)(=O)N2CCN(c3ncnc4scc(-c5ccccc5)c34)CC2)cc1	·	127*	1	·	-1	-3
CCCCCCNC(=O)C(C#N)c1nc2ccccc2nc1N1CCCC1 (configuration not stated)	-2	182*	-1	0	-1	-17
Cc1cccc(Oc2ccc(NC(=O)c3ccccc3C(=O)O)cc2)c1C	1	81*	2	1	3	-2
